Test results as given in ChEMBL document CHEMBL2407079, “Potent DGAT1 Inhibitors in the Benzimidazole Class with a Pyridyl-oxy-cyclohexanecarboxylic Acid Moiety” (ACS Med Chem Lett, 2013).
The source made the active and inactive calls. No cut-off for these calls is given here.

Assays:
[1] = target: T1, Diacylglycerol O-acyltransferase 1 (Homo sapiens, UniProt O75907); assay: Inhibition of human DGAT1
T1 sequence (O75907 whole entry): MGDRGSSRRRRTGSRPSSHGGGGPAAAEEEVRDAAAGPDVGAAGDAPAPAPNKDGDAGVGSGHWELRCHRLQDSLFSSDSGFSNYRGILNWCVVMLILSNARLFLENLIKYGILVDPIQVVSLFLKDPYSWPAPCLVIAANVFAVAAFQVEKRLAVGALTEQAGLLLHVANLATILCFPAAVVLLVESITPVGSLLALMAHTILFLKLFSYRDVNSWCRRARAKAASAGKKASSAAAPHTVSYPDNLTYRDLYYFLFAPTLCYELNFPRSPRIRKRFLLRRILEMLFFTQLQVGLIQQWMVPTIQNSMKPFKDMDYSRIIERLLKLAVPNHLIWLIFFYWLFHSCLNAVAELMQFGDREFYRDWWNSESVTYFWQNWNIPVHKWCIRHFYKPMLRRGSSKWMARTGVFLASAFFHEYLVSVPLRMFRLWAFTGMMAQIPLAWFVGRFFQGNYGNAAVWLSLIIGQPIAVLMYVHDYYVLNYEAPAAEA

[2] = Lipophilicity, log D of the compound by HPLC analysis; format: physicochemical
[3] = target: T2, Diacylglycerol O-acyltransferase 1 (Mus musculus, UniProt Q9Z2A7); assay: Inhibition of mouse DGAT1
T2 sequence (Q9Z2A7 whole entry): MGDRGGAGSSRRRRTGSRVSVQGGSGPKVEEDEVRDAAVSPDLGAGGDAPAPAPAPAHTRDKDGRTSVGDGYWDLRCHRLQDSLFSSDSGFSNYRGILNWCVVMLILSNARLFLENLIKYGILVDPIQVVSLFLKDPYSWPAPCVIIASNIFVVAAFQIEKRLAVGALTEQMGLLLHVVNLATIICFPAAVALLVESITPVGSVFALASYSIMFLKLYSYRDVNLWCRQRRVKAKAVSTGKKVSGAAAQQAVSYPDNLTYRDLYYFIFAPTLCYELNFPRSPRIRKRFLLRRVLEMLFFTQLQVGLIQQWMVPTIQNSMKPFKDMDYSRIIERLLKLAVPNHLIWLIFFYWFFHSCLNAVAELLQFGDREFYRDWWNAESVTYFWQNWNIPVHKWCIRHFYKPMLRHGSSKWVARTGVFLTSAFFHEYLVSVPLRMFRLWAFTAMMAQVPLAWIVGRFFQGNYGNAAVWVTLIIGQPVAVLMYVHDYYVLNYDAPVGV

[4] = AUC in Sprague-Dawley rat at 10 mg/kg, po; format: ADME, organism-based; design: dose 10 mg/kg, route oral; conditions: plasma
Summary of the method: (§1)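 Sprague–Dawley rats; oral 10 mg/kg given as a solid dispersion formulation, with the iv arm at 1 mg/kg in EtOH/PEG400/water (10:50:40). Plasma exposure measured for the parent and for the epimer metabolite.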

[5] = Clearance in beagle dog at 0.55 mg/kg, iv; format: ADME, organism-based, Canis lupus familiaris; design: dose 0.55 mg/kg, route intravenous; conditions: in vivo
Summary of the method: (§2)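 Beagles; iv 0.55 mg/kg as a solution in EtOH/PEG400/water (10:50:40), and oral 2 mg/kg as a solution in 0.5% methylcellulose. Plasma measured for the parent and the epimer metabolite.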

Rattus norvegicus [6] = assay: AUC in Sprague-Dawley rat assessed as trans-4-(5-(5-fluoro-1H-benzo[d]imidazol-2-yl)-2,3'-bipyridin-6'-yloxy)cyclohexanecarboxylic acid at 10 mg/kg, po; format: ADME, organism-based, Plasma; design: dose 10 mg/kg, route oral; conditions: in vivo; summary of the method: as §1
[7] = Clearance in Sprague-Dawley rat at 1 mg/kg, iv; format: ADME, organism-based; design: dose 1 mg/kg, route intravenous; conditions: in vivo
Summary of the method: (§3)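 Sprague–Dawley rats; intravenous dose of 1 mg/kg given as a solution in EtOH/PEG400/water (10:50:40).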

Canis familiaris [8] = assay: AUC in beagle dog assessed as trans-4-(5-(5-fluoro-1H-benzo[d]imidazol-2-yl)-2,3'-bipyridin-6'-yloxy)cyclohexanecarboxylic acid at 2 mg/kg, po; format: ADME, organism-based, Canis lupus familiaris, Plasma; design: dose 2 mg/kg, route oral; conditions: in vivo; summary of the method: as §2
[9] = Tmax in rhesus monkey at 2 mg/kg, po; format: ADME, organism-based, Macaca mulatta; design: dose 2 mg/kg, route oral; conditions: in vivo
Summary of the method: (§4)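 Rhesus monkeys; iv 1 mg/kg as a solution in EtOH/PEG400/water (10:50:40), and oral 2 mg/kg as a solution in 0.5% methylcellulose. Plasma measured for the parent and the epimer metabolite.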

[10] = Clearance in rhesus monkey at 1 mg/kg, iv; format: ADME, organism-based, Macaca mulatta; design: dose 1 mg/kg, route intravenous; conditions: in vivo; summary of the method: as §4
[11] = Bioavailability in beagle dog at 0.55 mg/kg, iv; format: ADME, organism-based, Canis lupus familiaris; conditions: in vivo; summary of the method: as §2
[12] = Tmax in Sprague-Dawley rat at 10 mg/kg, po; format: ADME, organism-based; design: dose 10 mg/kg, route oral; conditions: in vivo; summary of the method: as §1
[13] = Half life in beagle dog at 0.55 mg/kg, iv; format: ADME, organism-based, Canis lupus familiaris; design: dose 0.55 mg/kg, route intravenous; conditions: in vivo; summary of the method: as §2
[14] = Tmax in beagle dog at 2 mg/kg, po; format: ADME, organism-based, Canis lupus familiaris; design: dose 2 mg/kg, route oral; conditions: in vivo; summary of the method: as §2
[15] = Half life in rhesus monkey at 1 mg/kg, iv; format: ADME, organism-based, Macaca mulatta; design: dose 1 mg/kg, route intravenous; conditions: in vivo; summary of the method: as §4
Rhesus monkey = assay: AUC in rhesus monkey assessed as trans-4-(5-(5-fluoro-1H-benzo[d]imidazol-2-yl)-2,3'-bipyridin-6'-yloxy)cyclohexanecarboxylic acid at 2 mg/kg, po; format: ADME, organism-based, Macaca mulatta, Plasma; design: dose 2 mg/kg, route oral; conditions: in vivo; summary of the method: as §4
[16] = Cmax in rhesus monkey at 2 mg/kg, po; format: ADME, organism-based, Macaca mulatta; design: dose 2 mg/kg, route oral; conditions: in vivo; summary of the method: as §4
[17] = Volume of distribution at steady state in rhesus monkey at 1 mg/kg, iv; format: ADME, organism-based, Macaca mulatta; design: dose 1 mg/kg, route intravenous; conditions: in vivo, read-out: Vdss; summary of the method: as §4
[18] = Volume of distribution at steady state in beagle dog at 0.55 mg/kg, iv; format: ADME, organism-based, Canis lupus familiaris; design: dose 0.55 mg/kg, route intravenous; conditions: in vivo, read-out: Vdss; summary of the method: as §2
[19] = Bioavailability in rhesus monkey at 1 mg/kg, iv; format: ADME, organism-based, Macaca mulatta; conditions: in vivo; summary of the method: as §4
[20] = Bioavailability in Sprague-Dawley rat at 1 mg/kg, iv; format: ADME, organism-based; conditions: in vivo; summary of the method: as §3
[21] = Cmax in Sprague-Dawley rat at 10 mg/kg, po; format: ADME, organism-based; design: dose 10 mg/kg, route oral; conditions: in vivo; summary of the method: as §1
[22] = Half life in Sprague-Dawley rat at 1 mg/kg, iv; format: ADME, organism-based; design: dose 1 mg/kg, route intravenous; conditions: in vivo; summary of the method: as §3
[23] = Volume of distribution at steady state in Sprague-Dawley rat at 1 mg/kg, iv; format: ADME, organism-based; design: dose 1 mg/kg, route intravenous; conditions: in vivo, read-out: Vdss; summary of the method: as §3
[24] = AUC in rhesus monkey at 2 mg/kg, po; format: ADME, organism-based, Macaca mulatta; design: dose 2 mg/kg, route oral; conditions: plasma; summary of the method: as §4
[25] = AUC in beagle dog at 2 mg/kg, po; format: ADME, organism-based, Canis lupus familiaris; design: dose 2 mg/kg, route oral; conditions: plasma; summary of the method: as §2
[26] = Cmax in beagle dog at 2 mg/kg, po; format: ADME, organism-based, Canis lupus familiaris; design: dose 2 mg/kg, route oral; conditions: in vivo; summary of the method: as §2
[27] = AUC in Sprague-Dawley rat at 2 mg/kg, po; format: ADME, organism-based; design: dose 2 mg/kg, route oral; conditions: plasma
Summary of the method: (§5)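 Sprague–Dawley rats; 1 mg/kg iv and 2 mg/kg p.o., both as solutions in EtOH/PEG400/water (10:50:40). Plasma AUC measured for the parent and, where applicable, for the epimerized metabolite formed in vivo.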

Rattus norvegicus [28] = assay: AUC in Sprague-Dawley rat assessed as cis-4-(5-(5-fluoro-1H-benzo[d]imidazol-2-yl)-2,3'-bipyridin-6'-yloxy)cyclohexanecarboxylic acid at 2 mg/kg, po; format: ADME, organism-based, Plasma; design: dose 2 mg/kg, route oral; conditions: in vivo; summary of the method: as §5
Mus musculus [29] = assay: Reduction in triglyceride excursion in mouse at 10 mg/kg, po measured at 18 hrs by lipid tolerance test; format: functional; design: scale not given: the % may be the effect or the level left
Summary of the method: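 Mouse lipid tolerance test. Oral dose of 10 mg/kg as a suspension in 0.5% methylcellulose; triglyceride reduction read at 18 h.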

Rattus norvegicus [30] = assay: Dose normalized AUC in Sprague-Dawley rat at 1 mg/kg, iv and 2 mg/kg, po; format: ADME, organism-based; conditions: in vivo; summary of the method: as §5
Canis familiaris [31] = assay: Reduction in triglyceride excursion in dog at 3 mg/kg, po administered 1 hr prior lipid-challenge measured up to 24 hrs by lipid tolerance test; format: functional, organism-based; design: dose 3 mg/kg; conditions: Canis lupus familiaris
Summary of the method: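 Dog lipid tolerance test. Oral dose of 3 mg/kg in 0.5% methyl cellulose; lipid challenge 1 h after dosing; triglyceride excursion compared with a vehicle group over time; plasma drug levels sampled from 0 to 24 h.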

Mus musculus [32] = assay: Reduction in triglyceride excursion in mouse at 3 mg/kg, po by lipid tolerance test; format: functional; design: scale not given: the % may be the effect or the level left

| Structure (SMILES) | IC50 [1] | logD [2] | IC50 [3] | clearance [7] | bioavailability [20] | half-life [22] | Vd [23] | further results |
| --- | --- | --- | --- | --- | --- | --- | --- | --- |
| CS(=O)(=O)c1ccc2nc(-c3ccc(-c4ccc(O[C@H]5CC[C@@H](C(=O)O)CC5)nc4)nc3)[nH]c2c1 | 101 nM |  | 358 nM |  |  |  |  |  |
| O=C(O)[C@H]1CC[C@H](Oc2ccc(-c3ccc(-c4nc5cc(F)c(F)cc5[nH]4)cn3)cn2)CC1 | 1.3 nM |  | 4.3 nM |  |  |  |  |  |
| COc1ccc2[nH]c(-c3ccc(-c4ccc(O[C@H]5CC[C@H](C(=O)O)CC5)nc4)nc3)nc2n1 | 14 nM |  |  |  |  |  |  |  |
| O=C(O)[C@H]1CC[C@@H](Oc2ccc(-c3ccc(-c4nc5ccc(Cl)cc5[nH]4)cn3)cn2)CC1 | 2.1 nM | 1.42 | 3.7 nM | 3 mL/min/kg | 19% | 3.7 h | 0.34 L/kg | Activity (Mus musculus [29]): 144%; AUC/dose (Rattus norvegicus [30]): 2.4 µM·h/mg/kg |
| N#Cc1ccc2nc(-c3ccc(-c4ccc(O[C@H]5CC[C@H](C(=O)O)CC5)nc4)nc3)[nH]c2c1 | 6 nM |  | 96 nM |  |  |  |  |  |
| O=C(O)[C@H]1CC[C@@H](Oc2ccc(-c3ccc(-c4nc5cc(F)ccc5[nH]4)cn3)cn2)CC1 |  |  |  |  |  |  |  | Activity (Canis familiaris [31]): Active; Activity (Mus musculus [32]): 72% |

Second part, led by results:

| IC50 [1] | logD [2] | IC50 [3] | clearance [7] | bioavailability [20] | half-life [22] | Vd [23] | Structure (SMILES) | further results |
| --- | --- | --- | --- | --- | --- | --- | --- | --- |
| 3.5 nM | 1.97 | 2.8 nM |  |  |  |  | O=C(O)C[C@H]1CC[C@H](c2ccc(-c3ccc(-c4nc5ccc(C(F)(F)F)cc5[nH]4)cn3)cc2)CC1 |  |
| 2 nM | 1.02 | 3.4 nM | 31.8 mL/min/kg | 2% | 1.69 h | 2.18 L/kg | O=C(O)[C@H]1CC[C@@H](Oc2ccc(-c3ccc(-c4nc5ccc(F)cc5[nH]4)cn3)cn2)CC1 | AUC [4]: 0.25 µM·h; clearance [5]: 32.3 mL/min/kg; AUC (Rattus norvegicus [6]): 2.47 µM·h; AUC (Canis familiaris [8]): 0.06 µM·h; Tmax [9]: 8 h; clearance [10]: 12.4 mL/min/kg; bioavailability [11]: 2%; Tmax [12]: 2 h; half-life [13]: 0.82 h; Tmax [14]: 0.25 h; half-life [15]: 2 h; AUC (Rhesus monkey): 0.56 µM·h; Cmax [16]: 10 nM; Vd [17]: 0.37 L/kg; Vd [18]: 0.63 L/kg; bioavailability [19]: 3%; Cmax [21]: 60 nM; AUC [24]: 0.2 µM·h; AUC [25]: 0.05 µM·h; Cmax [26]: 60 nM |
| 2.5 nM |  | 8.1 nM | 4.2 mL/min/kg | 24% | 0.86 h | 0.46 L/kg | O=C(O)[C@H]1CC[C@H](Oc2ccc(-c3ccc(-c4nc5ccc(F)cc5[nH]4)cn3)cn2)CC1 | AUC [27]: 4.47 µM·h; AUC (Rattus norvegicus [28]): 0.48 µM·h |
| 1.1 nM | 1.8 | 1 nM |  |  |  |  | O=C(O)C[C@H]1CC[C@H](c2ccc(-c3ccc(-c4nc5cc(Cl)ccc5[nH]4)cn3)cc2)CC1 |  |
